# The list is not random: actives were taken first. Their share in the collection is about 2.9%.
# TRPC4 agonist: TRPC4 (mouse) channel activation | Q9QUQ5 | HEK293 TRPC4beta/mu-opioid, Fluo4 calcium fluorescence; stronger effect = higher value | B-score at 10 µM | hit rate 0.49% among 310,000 | AID 2237;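 active = B-score above 5 SD of library B-scores, and initial fluorescence ratio not above library mean plus 5 SD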;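 note: positive B-score marks a calcium rise read as TRPC4 activation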
#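 system = HEK293 cells stably co-expressing mouse TRPC4beta and mu-opioid receptor | schedule = Fluo4 dye loading 45 min at room temperature, 110 s recording | measure = B-scored integrated calcium fluorescence ratio | signal = Fluo4 calcium-sensitive dye fluorescence, kinetic, 1 Hz baseline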
# TRPC6 inhibitor: mouse TRPC6 channel inhibition; B-score at 10 µM; HEK293-TRPC6, membrane potential dye, ACh-evoked depolarization; stronger effect = lower value; hit rate 1.1% among 310,000; Q61143;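 active = B-score under library mean minus 3 SD, initial fluorescence not abnormally high, positive integrated signal ratio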;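 note: B-score derived from integrated fluorescence ratio over the kinetic read; more negative B-score means stronger inhibition of depolarization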
# TRPC4 block: TRPC4 (mouse) channel inhibition; Q9QUQ5; AID 2247; HEK293 TRPC4beta/mu-opioid, DAMGO-evoked Fluo4 calcium flux; stronger effect = lower value; hit rate 0.39% among 300,000; B-score at 10 µM;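 active = B-score over 3 SD under the library average, no early fluorescence shift, positive overall ratio signal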
#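 test system = HEK293 cells with stable TRPC4beta plus mu-opioid receptor expression | detection = Fluo4 Ca2+ flux fluorescence | read-out = integrated fluorescence ratio relative to baseline, converted to per-well B score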
# Kir21 block: inhibitors of mouse Kir2.1 inward-rectifier potassium channel; P35561; HEK293-Kir2.1, FluxOR thallium flux fluorescence; stronger effect = lower value; B-score at 10 µM; hit rate 0.85% among 310,000; AID 1672;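 active = fluorescence ratio B-score at or below minus 3 SD of library scores, with starting-brightness B-score within 2 SD, cut at about -4.2 in these data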;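 note: channel flux triggered by added potassium and thallium sulfate stimulus; B-score of peak minus minimum fluorescence over baseline after thallium stimulus; more negative B-score means stronger Kir2.1 block with less thallium influx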
# Target sequence (P35561 whole entry, looked up): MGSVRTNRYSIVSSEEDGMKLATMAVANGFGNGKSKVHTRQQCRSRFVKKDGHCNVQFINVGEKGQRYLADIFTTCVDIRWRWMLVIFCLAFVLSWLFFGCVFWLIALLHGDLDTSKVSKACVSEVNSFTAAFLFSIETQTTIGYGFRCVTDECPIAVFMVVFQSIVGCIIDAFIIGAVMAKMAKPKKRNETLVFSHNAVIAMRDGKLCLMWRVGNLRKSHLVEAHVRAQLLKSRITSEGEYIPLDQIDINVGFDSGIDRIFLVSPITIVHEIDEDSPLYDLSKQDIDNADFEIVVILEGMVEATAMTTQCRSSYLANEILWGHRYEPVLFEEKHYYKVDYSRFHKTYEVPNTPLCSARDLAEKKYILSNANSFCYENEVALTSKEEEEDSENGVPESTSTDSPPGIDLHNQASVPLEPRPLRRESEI
# TRPC6 activator: mouse TRPC6 channel activation | HEK293-TRPC6 membrane potential dye fluorescence; stronger effect = higher value | hit rate 0.13% among 310,000 | AID 2550 | Q61143 | B-score at 10 µM;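 active = B-score of the integrated fluorescence ratio above library mean plus 3 SD, and starting fluorescence ratio within library mean plus 5 SD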;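 note: higher score means more depolarization so channel activation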
# TRPC4 PAM: TRPC4 (mouse) allosteric potentiation | Q9QUQ5 | HEK293 TRPC4beta/mu-opioid, DAMGO EC20, Fluo-4 Ca2+ flux; stronger effect = higher value | B-score at 10 µM | hit rate 0.42% among 310,000 | AID 2227;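 active = B-score of calcium response area above 5 SD of library B-scores, with initial fluorescence ratio within 5 SD of library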
# TRPC4 sel inh 2: mouse TRPC4 off-target activity of TRPC6 inhibitors, second screen | AID 2776 | hit rate 42% among 920 | HEK293 TRPC4/MOR, membrane potential dye fluorescence; channel activated by saturating DAMGO dose | shares compounds with TRPC6 inhibitor | inhibition, % at 10 µM;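 active = compounds whose fluorescence signal differed from control wells by over 3 SD, either direction, in both duplicate plates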
# TRPC4 spec: tests whether TRPC6 inhibitors also affect mouse TRPC4; hit rate 61% among 920; activity change, negative = inhibition, % at 10 µM; shares compounds with TRPC6 inhibitor; AID 2777; HEK293 TRPC4/mu-opioid, membrane potential fluorescence;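 active = rise or fall in signal beyond 3 SD of buffer-only wells in both replicate plates, either sign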;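 note: integrated kinetic ratio of fluorescence range over baseline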
# HEK293 MPD ctr 2-1: second check of TRPC6 inhibitor effects in parental HEK293 cells | AID 2779 | hit rate 31% among 920 | shares compounds with TRPC6 inhibitor | signal change vs control, % at 10 µM | parental HEK293 membrane potential dye fluorescence; maximal acetylcholine challenge after compound addition;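 active = membrane potential signal moving either way by over 3 SD of the maximum-effect control, in both duplicate plates, meaning non-specific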
# HEK293 MPD ctr-1: counter-screen for TRPC6 inhibitors: effect in parental HEK293 cells; hit rate 60% among 920; shares compounds with TRPC6 inhibitor; membrane potential signal change, % at 10 µM; parental HEK293 membrane potential dye fluorescence; AID 2780;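 active = membrane potential signal shifting up or down by more than 3 SD of buffer-only wells, on both duplicate plates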
# HEK293 MPD ctr-2: checks TRPC6 modulator effects in parental HEK293 cells. shares compounds with TRPC6 inhibitor. membrane potential signal change, % at 10 µM. AID 488924. membrane potential dye fluorescence. hit rate 51% among 2,400;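 active = membrane potential signal moves up or down beyond 5 SD from buffer-only wells, on both duplicate plates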
# HEK293 MPD ctr 2-2: second counter-screen for TRPC6 modulators: effect in parental HEK293 cells; shares compounds with TRPC6 inhibitor; inhibition, % at 10 µM; membrane potential dye fluorescence; after compound, maximal acetylcholine stimulation; hit rate 14% among 2,400;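 active = membrane potential signal drops by more than 5 SD from the mean control signal, in both duplicate plates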
# TRPC4 ctr mod: mouse TRPC4 off-target activity of TRPC6 modulators | shares compounds with TRPC6 inhibitor | HEK293 TRPC4/mu-opioid, membrane potential fluorescence | percent change from control (negative = decrease, positive = increase), % at 10 µM | hit rate 69% among 2,400;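 active = membrane potential signal moved up or down beyond 5 SD of buffer control wells, in both duplicate plates, actives on both sides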
# TRPC4/MOR inh 2: mouse TRPC4 off-target activity of TRPC6 modulators, second screen; shares compounds with TRPC6 inhibitor; HEK293 TRPC4/mu-opioid, membrane potential dye fluorescence; stimulated with maximal-effect DAMGO; inhibition, % at 10 µM; hit rate 55% among 2,400; AID 488928;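 active = drop in membrane potential signal beyond 5 SD of the control wells in both duplicate plates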;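 note: TRPC4 counter screen for TRPC6 hits run under conditions tuned for TRPC6 not TRPC4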
# TRPC6 block conf: confirmation of mouse TRPC6 inhibitors. shares compounds with TRPC6 inhibitor. HEK293-TRPC6, membrane potential dye, ACh-evoked depolarization. inhibition, % at 10 µM. hit rate 43% among 3,300. AID 488960;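 active = fluorescence ratio falls more than 5 SD below the full-stimulation control mean, in both duplicate runs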;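 note: integrated fluorescence ratio of peak minus minimum over baseline after agonist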
# TRPC6 act confirm: mouse TRPC6 activator confirmation | shares compounds with TRPC6 inhibitor | HEK293-TRPC6 membrane potential dye fluorescence, FDSS | activation, % at 10 µM | hit rate 11% among 2,800 | AID 488961;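 active = ratio signal rise beyond 5 SD above unstimulated control wells' mean, seen in both duplicate runs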
# A number is an active result; - = inactive; . = not tested or not shown; ! = a repeat was not active.
SMILES,TRPC4 agonist,TRPC6 inhibitor,TRPC4 block,Kir21 block,TRPC6 activator,TRPC4 PAM,HEK293 MPD ctr-2,HEK293 MPD ctr 2-2,TRPC4 ctr mod,TRPC4/MOR inh 2,TRPC6 block conf,TRPC6 act confirm,others
CCOC(=O)c1[nH]c2ccccc2c1CCCN1C(=O)c2ccccc2C1=O,-,-6.9,-,-,-,-,.,.,.,.,-,-,TRPC4 sel inh 2=-;TRPC4 spec=-;HEK293 MPD ctr 2-1=-;HEK293 MPD ctr-1=-
Nc1ccc(S(=O)(=O)N2CCc3ccccc32)cc1,-,-,-,-,-,-,.,.,.,.,.,.,
C/C(=N\NC(=O)c1c(C)nc2ccccn12)c1ccco1,-,-5.7,-,-,-,-,-309%,-,-60%,36%,50%,-,
CC(=O)Oc1cccc(N2C(=O)C3C(C2=O)C2C=CC3C23CC3)c1 (centres undefined),-,-,-,-,-,-,.,.,.,.,.,.,
O=C(Nc1ccccc1-c1ccccc1)NC1CC2CCCC(C1)N2CCc1ccccc1 (centres undefined),-,-7,-,-,-,-,.,.,.,.,65%,-,TRPC4 sel inh 2=46%;TRPC4 spec=-;HEK293 MPD ctr 2-1=-;HEK293 MPD ctr-1=-0.2%
Cc1ccc2nc(Cn3cc(C(F)(F)F)cc(Cl)c3=O)cc(=O)n2c1,-,-,-,-,-,-,.,.,.,.,.,.,
NNC(=O)C1=NOC(CNc2ncc(C(F)(F)F)cc2Cl)C1 (centres undefined),-,-,-,-,-,-,.,.,.,.,.,.,
CCCN1C2CCCC1CC(NC(=O)Nc1cccc(C(C)=O)c1)C2 (centres undefined),-,-6.1,-,-,-,-,-,-,-,-,-,.,
COc1ccc(OC)c(NC(=O)CC2C(=O)NCCN2C(=O)Nc2cccc(Cl)c2)c1 (centres undefined),-,-5.9,-,-,-,-,-,-,-14%,29%,-,-,
CCc1nc(SCC(=O)N2CCN(c3ccccc3)CC2)c2oc3ccccc3c2n1,-,-,-,-,-,-,.,.,.,.,.,.,
CCOc1ccccc1/C=N/n1c(C)nc2ccccc2c1=O,-,-,-,-,-,-,.,.,.,.,.,.,
O=c1oc2ccccc2c(N2CCCCC2)c1CN1CCCCC1,-,-5.1,-,-,-,-,106%,-,26%,-,-,.,
c1cc(Nc2ncnc3sc4c(c23)CCC4)ccn1,-,-5.6,-,-,-,-,-242%,67%,-39%,38%,55%,-,
Cc1ccc2nc(-c3cccc(N)c3)oc2c1,-,-5.47,-,-,-,-,-,-,-,-,-,-,
c1csc(Cn2c(-c3cccs3)nc3ccccc32)c1,-,-,-,-,-,-,.,.,.,.,.,.,
NCCCC(=O)N1c2ccccc2Sc2ccc(Cl)cc21,-,-5.28,-,-,-,-,-,-,-,54.0%,64.0%,-,
CCc1ccc2nc(N(CCCN(C)C)C(=O)c3ccc(S(=O)(=O)N4CCCC4)cc3)sc2c1,-,-,-,-,-,-,.,.,.,.,.,.,
O=C(COc1cccnc1[N+](=O)[O-])NCc1ccc(F)cc1,-,-,-,-,-,-,.,.,.,.,.,.,
CC(C)CN(C(=O)COC(=O)Cc1n[nH]c(=O)c2ccccc12)C1CCS(=O)(=O)C1 (centres undefined),-,-,-,-,-,-,.,.,.,.,.,.,
CC1CCCC(C)N1C(=O)c1ccc(CS(=O)(=O)c2ccccc2)cc1 (centres undefined),-,-,-,-,-,-,.,.,.,.,.,.,
COCCCC/C(=N\OCCN)c1ccc(C(F)(F)F)cc1,-,-5!,-,-,-,-,-,-,12%,48%,43%,-,
N#CCOC(=O)[C@H](Cc1ccccc1)N1C(=O)c2ccccc2C1=O,-,-7.1,-,-,-,-,.,.,.,.,-,-,TRPC4 sel inh 2=-;TRPC4 spec=-0.7%;HEK293 MPD ctr 2-1=-;HEK293 MPD ctr-1=-
COC(=O)C1CCN(Cc2ccc(C)cc2)CC1,-,-,-,-,-,-,.,.,.,.,.,.,
Cc1ccn2c(=O)c(C(=O)NCCCN3CCCCC3C)c(O)nc2c1 (centres undefined),-,-5.28,-,-,-,-,-273.5%,70.5%,-44.0%,56.5%,75.5%,-,
C=CCn1c(SCC(=O)Nc2ccc(C(=O)OCC)cc2)nnc1-c1cccs1,-,-,-,-,-,-,.,.,.,.,.,.,
Cc1ccccc1OCC(=O)NCCC1=CCCCC1,-,-5.7,-,-5.41,-,-,-,-,14.0%,-,-,-,
CCOc1ccc(CCNC(=O)CS(=O)Cc2nc(-c3ccc(C)cc3)oc2C)cc1OCC (centres undefined),-,-,-,-,-,-,.,.,.,.,.,.,
CCCCNC(=O)Cn1cnc2ccc(S(=O)(=O)N3CCC(C)CC3)cc2c1=O,-,-,-,-,-,-,.,.,.,.,.,.,
Cc1cccc(N2CCN(C(=O)c3ccc4c(c3)c(C)c(C)n4C)CC2C)c1 (centres undefined),-,-5.1,-,-,-,-,-,-,-,-,-,-,
